# UCH37 inh – inhibitors of human UCH37 deubiquitinase, primary screen, biochemical, Ub-AMC cleavage, fluorescence; 330,000 compounds, 0.33% hits; purified proteasome/UCH37; AID 588478, 2011; Ubiquitin carboxyl-terminal hydrolase isozyme L5 (Homo sapiens), Q9Y5K5; inhibition, % (concentration not given with the values);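 active = mean inhibition over replicate wells above about 20%, limit read from the data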;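 note: 0% = compound-free wells with enzyme and 100% = wells lacking proteasome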
# Target sequence (Q9Y5K5 whole entry, looked up): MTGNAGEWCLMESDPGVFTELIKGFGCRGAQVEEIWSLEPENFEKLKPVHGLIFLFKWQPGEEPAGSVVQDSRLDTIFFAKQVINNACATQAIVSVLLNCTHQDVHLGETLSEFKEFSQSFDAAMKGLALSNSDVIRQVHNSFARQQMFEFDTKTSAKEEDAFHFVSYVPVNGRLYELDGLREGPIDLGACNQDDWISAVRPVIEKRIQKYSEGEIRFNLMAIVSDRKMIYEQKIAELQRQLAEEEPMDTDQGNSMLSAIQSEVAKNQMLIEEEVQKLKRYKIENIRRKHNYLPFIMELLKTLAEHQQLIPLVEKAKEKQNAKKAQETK
#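 Schedule: 30 min plus 25 min, room temperature / Material: human UCH37 within purified proteasomes / Technique: AMC fluorescence intensity at 355/460 nm / Buffer or medium: pH 7.4 Tris-HCl (50 mM) with ovalbumin, ATP-MgCl2, DTT / Controls: wells without proteasome as full block, compound-free enzyme plus substrate as uninhibited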
# PP1 inh – PP1-alpha phosphatase inhibitors, primary screen, counter-screen for PP5 inhibitor project, biochemical, fluorescence, OMFP substrate, single point; inhibition, % at 6.7 µM; Serine/threonine-protein phosphatase PP1-alpha catalytic subunit (Homo sapiens), P62136; 320,000 compounds, 0.9% hits; AID 2235, 2010; purified PP1alpha;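 active = inhibition above the mean inhibition of all tested compounds plus 3 SD, computed separately for each screening campaign, cut at about 15% in these data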
# PP5 primary – PP5 phosphatase inhibitors, primary screen, biochemical, fluorescence; Serine/threonine-protein phosphatase 5 (Homo sapiens), P53041; purified PP5c, OMFP substrate fluorescence; inhibition, % at 6.7 µM; 320,000 compounds, 0.18% hits;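 active = inhibition above the campaign's mean inhibition across all tested compounds plus 3 SD, cut at about 9.5% in these data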;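 note: 0% = DMSO only and 100% = 100 µM cantharidin control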
# CTSL1 counter – Fasciola hepatica cathepsin L1 inhibitors, primary screen, counter-screen for PFM18AAP inhibitor project, biochemical, QFRET, fluorogenic peptide substrate | recombinant F. hepatica cathepsin L1, Z-Leu-Arg-MCA fluorescence | inhibition, % at 5.96 µM | 300,000 compounds, 0.49% hits;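 active = inhibition above the mean of all tested compounds plus 3 SD, set per screening campaign, cut at about 17% in these data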;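 note: 0% = plate median of test compound wells and 100% = 1 µM Z-Phe-Ala-diazomethylketone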
# PREPL inhibitor – PREPL enzyme inhibitors, primary screen, biochemical, fluorescence polarization; AID 2751, 2010; inhibition, % at 5.96 µM; Prolyl endopeptidase-like (Homo sapiens), Q4J6C6; recombinant PREPL, fluorescence polarization activity-based probe; 320,000 compounds, 0.68% hits;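 note: 0% = enzyme with DMSO and 100% = wells lacking enzyme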
# UBC13 polyUb – UBC13 polyubiquitin chain formation inhibitors, primary screen, biochemical, TR-FRET, uHTS; Ubiquitin-conjugating enzyme E2 N (Homo sapiens), P61088; inhibition, % at 20 µM; 330,000 compounds, 0.47% hits; in the data active = inhibition above about 45%, passing the limit was not always enough
# Target sequence (P61088 whole entry, looked up): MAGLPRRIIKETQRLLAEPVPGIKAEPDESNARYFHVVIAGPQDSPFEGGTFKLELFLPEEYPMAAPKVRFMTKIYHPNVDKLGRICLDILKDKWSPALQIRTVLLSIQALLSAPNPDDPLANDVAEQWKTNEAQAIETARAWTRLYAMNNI
# PREPL inh cf – human PREPL enzyme inhibitors, confirmation, biochemical, fluorescence polarization; inhibition, % at 5.96 µM; shares compounds with PREPL inhibitor; 2,000 compounds, 67% hits; recombinant PREPL, fluorescence polarization activity probe;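 note: 0% = protein with DMSO and 100% = wells lacking protein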
# * marks the source's active call; other numbers are inactive results; i = inactive; . = no result shown; + = active, no number. Most compounds without a hit are left out; they make up all but 2.3% or so of the library. Cut-off read from the data, not from the text of the source, unless noted: active = inhibition above about 43%; inactive = the rest.
SMILES,UCH37 inh,PP1 inh,PP5 primary,CTSL1 counter,PREPL inhibitor,UBC13 polyUb,PREPL inh cf
CCn1ncc(C=NNC(=O)c2ccc3c(c2)c(C)c(C)n3Cc2ccccc2)c1C,-12.7,.,.,.,.,.,.
Cc1ccc(Cl)cc1NC(=O)C[n+]1ccc(Cc2ccc([N+](=O)[O-])cc2)cc1,7.7,4.4,-2.5,0.4,67.5*,30.7,6.3
COc1ccc(OC)c(-n2c(C)cc(C=O)c2C)c1,1.3,-1.0,2.4,-7.8,-0.4,-10.1,.
Cc1cc(C)nc(SCc2ccc(C(=O)NN=Cc3ccccn3)cc2)n1,0.1,.,.,.,.,.,.
CN(C)C=Nc1nc2nccc(-c3ccc(Cl)cc3)n2n1,i,.,.,.,.,.,.
Oc1c(C(c2cccs2)N2CCOCC2)sc2ncnn12 (stereo not drawn),1.9,2.2,2.4,2.1,13.8,0.6,.
CC(=NNC(=O)c1ccc(Cl)cc1)c1ccc(N2CCOCC2)cc1,-36.9,.,.,.,.,.,.
COCCCNC(=O)/C(C#N)=C/c1c(N2CCN(c3ccccc3)CC2)nc2c(C)cccn2c1=O,-34.3,-0.3,3.5,3.2,44.1*,-3.3,32.1
COc1cc(C=NNC(=O)c2ccccc2F)ccc1Oc1ccc([N+](=O)[O-])cn1,6.5,.,.,.,.,.,.
CC(=O)Oc1cc(O)c2c(=O)c(OC(C)=O)c(-c3ccc(OC(C)=O)c(OC(C)=O)c3)oc2c1,5.9,-1.3,5.5,-15.2,44.5*,0.2,19.6
CCCCCOC(=O)c1ccccc1C(=O)O,6.1,0.4,2.1,-2.5,7.5,-26.7,.
CC(=O)N1CCN(c2ccc(NC(=O)COc3ccc(Cl)cc3Cl)cc2)CC1,2.6,9.2,3.0,0.5,52.7*,0.2,53.8*
C=C(C)CNC(=S)NN=C(C)c1cccc(NC(C)=O)c1,6.2,.,.,.,.,.,.
Cc1ccc(C)c(C(=O)OCC(=O)Nc2cccc(S(=O)(=O)NC3=NCCCCC3)c2)c1,3.8,0.0,1.9,-3.0,46.4*,15.8,32.9
Cc1ccc(C=NNc2ccc(C(=O)O)cc2)s1,11.5,.,.,.,.,.,.
Cc1nc2cc(N)ccc2n1C1CCCCC1,-0.8,-3.6,0.7,2.3,48.8*,-5.6,5.7
CC(Nc1nc(-c2ccc(F)cc2)cs1)c1nc2cc(Cl)c(N3CCCCC3)cc2n1CCOCCO (stereo not drawn),1.7,0.2,3.9,0.1,55.2*,1.2,49.8*
O=C(C1CC(=O)N(c2ccc3c(c2)OCCO3)C1)N1CCN(c2ccccc2O)CC1 (stereo not drawn),1.2,-1.6,0.1,-2.4,45.2*,-1.4,41.0
O=C(COC(=O)c1ccc2c(c1)OCCO2)Nc1cccc(S(=O)(=O)N2CCOCC2)c1,-1.2,3.6,0.5,-13.3,71.6*,-5.0,8.1
C(=N\Nc1ncnc2ccccc12)/c1ccccc1,.,1.2,3.8,0.5,45.0*,-10.5,20.7
Cc1sc(NC(=O)c2ccco2)nc1-c1ccccc1,-0.2,-4.0,1.8,-0.4,-10.4,2.1,.
Cc1[nH]c2ccccc2c1C(c1ccncc1)N1CCN(c2ccccn2)CC1 (stereo not drawn),.,-3.1,2.5,0.3,+,-2.2,12.6
N#C/C(=C\c1ccc(OC(=O)c2cccs2)cc1)c1nc2ccccc2[nH]1,-13.9,7.7,3.4,-1.9,55.3*,-14.6,12.4
CC(C)CC(c1nnnn1Cc1cccs1)N1CCN(c2nc3ccccc3s2)CC1 (stereo not drawn),-0.6,4.2,3.0,5.0,44.3*,-1.1,33.0
CCCCN1C(=N)N([C@@H](C)CN2CCC[C@H]2CN2C(N)=NC[C@H]2C(C)C)C[C@H]1[C@H](C)CC,3.1,.,.,.,39.8,4.5,.
SMILES,UCH37 inh,PP1 inh,PP5 primary,CTSL1 counter,PREPL inhibitor,UBC13 polyUb,PREPL inh cf
O=C(O)c1ccc(N/N=C/c2ccc(-c3cccc(Cl)c3)o2)cc1,.,5.4,3.3,4.7,57.0*,6.4,55.2*
N#Cc1nc(COc2ccc(-c3ccccc3)cc2)oc1NCCCN1CCOCC1,5.3,-0.1,1.6,-3.7,45.3*,26.2,41.3
C#CCOCCOCCOCCNc1nc(N2CCOCC2)nc(N2CCN(C(=O)CCCCCCCCCCNC(=O)[C@@H](CCC(=O)O)n3cc(CCCCCN)nn3)CC2)n1,0.5,-4.0,-0.8,1.4,-3.2,6.9,.
CN1CCN(C(c2cccc(C(F)(F)F)c2)c2nnnn2C(C)(C)C)CC1 (stereo not drawn),0.8,-3.1,-1.3,-4.4,43.4*,7.5,31.7
N#Cc1nc(/C=C/c2ccccc2)oc1NCCCN1CCOCC1,i,-4.8,-1.6,2.6,46.6*,13.5,38.7
CC(=O)NC(c1cc(Cl)c2cccnc2c1O)C(C)C (stereo not drawn),0.8,1.2,2.5,.,8.6,-34.9,.
Cc1ccccc1N1C(=O)C(Cl)=C(N2CCOCC2)C1=O,2.5,1.4,-2.4,2.1,7.0,-2.8,.
CCCC(=O)NC(c1ccccc1)c1ccc2cccnc2c1O (stereo not drawn),.,3.0,-1.6,-0.5,0.2,-23.4,.
O=C(NN=Cc1ccc(N2CCOCC2)cc1)C1CC1,-135.9,.,.,.,.,.,.
O=C(Nc1ccc2c(c1)OCCO2)c1cccc2nc3ccccc3nc12,6.4,-0.5,-1.4,1.2,48.8*,-7.7,60.1*
CC1(C)Cc2c(sc(NC(=O)C(=O)N3CCCCC3)c2C(N)=O)CO1,2.1,1.0,1.4,0.3,11.5,4.0,.
Cc1c(C(=O)O)cccc1-c1ccc(/C=N/Nc2ccc(Br)cc2)o1,.,4.5,0.4,7.5,45.8*,-17.7,21.5
COc1ccc(-c2cnnc(N/N=C/c3ccc(O)c(O)c3)n2)cc1,.,0.4,3.0,7.0,73.3*,-16.4,37.3
COc1ccccc1C=NNC(=O)c1ccc(CN2C(=O)c3cccc4cccc2c34)cc1,-163.0,.,.,.,.,.,.
Cn1cnc(C(=O)N2CCN(c3ccccc3)CC2)c1C(=O)N1CCN(c2ccccc2)CC1,1.4,0.9,3.5,.,45.1*,5.1,39.5
N#Cc1c(Nc2ccccc2)c(C=NNCCO)c[nH]c1=O,4.7,.,.,.,.,.,.
COc1cc(OC)cc(-c2c(-c3cccs3)c3cc(-c4ccc(OCc5ccccc5)cc4)ccc3n2C)c1,-24.6,.,.,.,72.4*,40.4,4.0
C=CCn1c(SCc2ccccc2Cl)nnc1-c1sc2nc(C)cc(C)c2c1N,-139.5,-1.1,5.1,-1.7,47.1*,3.1,42.0
COc1ccc(-c2[nH]nc3c2C(c2ccsc2)C(C#N)=C(N)O3)cc1 (stereo not drawn),0.4,1.6,2.8,1.5,89.3*,4.2,-14.7
